Results taken from ChEMBL document CHEMBL1145773, “Design, synthesis, SAR, and molecular modeling studies of acylthiocarbamates: a novel series of potent non-nucleoside HIV-1 reverse transcriptase inhibitors structurally related to phenethylthiazolylthiourea derivatives” (J Med Chem, 2003).

Assays:
MT-4 (Homo sapiens) = assay: Concentration required to reduce the viability of mock-infected MT-4 cells by 50% was determined by MTT method; settings: MT4
MT4 = assay: Selectivity index which is the ratio of CC50 and EC50 was determined; assay type: functional, Homo sapiens
Outline: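 MT-4 cells (1 × 10^4/well) were seeded with or without serial compound dilutions, then infected with HIV-1 IIIB at enough CCID50 for complete cytopathogenicity by day 4. Cultures were incubated at 37 °C and viability was read by MTT. […] Cytotoxicity was run in parallel on mock-infected cells, and SI = CC50/EC50. Data are means of three separate experiments.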

[1] = tested on: Human immunodeficiency virus 1; assay: Anti HIV-1 activity of selected N-acylthiocarbamates against Y181C resistant mutant; assay type: functional, organism-based
Outline: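 Acutely infected MT-4 cells (1 × 10⁴ cells/well) incubated at 37 °C with serial compound dilutions (DMSO stock, diluted in medium) and Y181C mutant virus (NIH N119; titer 1.3 × 10⁶ CCID₅₀/mL) dosed to cause full cytopathogenicity by day 4. Viability read by MTT; EC₅₀ = concentration giving 50% protection from virus-induced cytopathogenicity.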

[2] = target: Human immunodeficiency virus type 1 reverse transcriptase (Human immunodeficiency virus 1, UniProt Q72547); assay: Activity of selected HIV-1 N-acylthiocarbamates in enzyme assay against Virion-Associated reverse transcriptase
Outline: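 Virion-associated RT from stock virus disrupted with 0.5% NP-40. Incubation 60 min at 37 °C, then acid-insoluble radioactivity counted on glass fiber filters.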

[3] = tested on: Human immunodeficiency virus 1; assay: Concentration required to reduce the amount of p24 by 90% in HIV-1 infected C8166 cultures; assay type: functional, organism-based; settings: Human immunodeficiency virus 1, C8166
Outline: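 C8166 cells (1 × 10^4/well) were infected with wt HIV-1 in the presence of graded compound concentrations, with DMSO stocks diluted in culture medium. After incubation at 37 °C, p24 antigen was measured by immunoenzymatic kit. EC90 is the concentration lowering p24 by 90%.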

Row | Structure (SMILES) | CC50 (MT-4 (Homo sapiens)) | SI (MT4) | EC50 [1] | IC50 [2] | EC90 [3]
1 | CC(COc1ccccc1)OC(=S)N(C(=O)c1cccs1)c1cccc(Cl)c1 (stereo unspecified) | > 100 µM | >9 | – | – | –
2 | O=C(c1ccc(Cl)cc1)N(C(=S)OCCc1ccccc1)c1ccccc1 | 43 µM | 10.7 | – | – | –
3 | CC(=O)c1cccc(N(C(=O)c2cccs2)C(=S)OCCN2C(=O)c3ccccc3C2=O)c1 | > 100 µM | >17 | – | – | –
4 | O=C(COc1ccccc1)N(C(=S)OCCOc1ccccc1)c1ccccc1 | 103 µM | 17.1 | – | – | –
5 | O=C(c1ccc(Cl)cc1)N(C(=S)OCCOc1ccccc1)c1ccccc1 | 133 µM | 12.9 | – | – | –
6 | O=C(c1ccccc1)N(C(=S)OCc1ccco1)c1ccccc1 | 38.3 µM | – | – | – | –
7 | CC(COc1ccccc1)OC(=S)N(C(=O)c1cccc([N+](=O)[O-])c1)c1ccccc1 (stereo unspecified) | > 200 µM | >55.5 | – | – | –
8 | Cc1cccc(N(C(=O)c2cccs2)C(=S)OCCN2C(=O)c3ccccc3C2=O)c1 | > 100 µM | >10 | – | – | –
9 | CC(COc1ccccc1)OC(=S)N(C(=O)c1cccs1)c1ccc([N+](=O)[O-])cc1 (stereo unspecified) | 63 µM | 10.5 | – | – | –
10 | O=C(/C=C/c1ccccc1)N(C(=S)OCCOc1ccccc1)c1ccccc1 | 66.6 µM | 8.65 | – | – | –
11 | O=C(/C=C/c1ccccc1)N(C(=S)OCCc1ccccc1)c1ccccc1 | 40.4 µM | 9 | – | – | –
12 | O=C1c2ccccc2C(=O)N1CCOC(=S)N(C(=O)c1cccs1)c1cccc(Br)c1 | 53 µM | 44 | – | – | –
13 | COc1cccc(N(C(=O)c2cccs2)C(=S)OCCN2C(=O)c3ccccc3C2=O)c1 | > 100 µM | >28 | – | – | –
14 | O=C1c2ccccc2C(=O)N1CCOC(=S)N(C(=O)c1cccs1)c1cccc([N+](=O)[O-])c1 | 100 µM | 263 | – | – | –
15 | O=C(c1ccccc1)N(C(=S)OCCc1ccccc1)c1ccccc1 | 91 µM | 22 | – | – | –
16 | O=C1c2ccccc2C(=O)N1CCOC(=S)N(C(=O)c1cccs1)c1ccccc1Cl | > 100 µM | 9 | – | – | –
17 | CC(=O)Oc1ccccc1C(=O)N(C(=S)OCCOc1ccccc1)c1ccccc1 | > 200 µM | >21 | – | – | –
18 | O=C1c2ccccc2C(=O)N1CCOC(=S)N(C(=O)c1cccs1)c1ccc(Cl)cc1 | > 200 µM | >25000 | 1 µM | 2500 nM | 8 nM
19 | O=C(c1ccco1)N(C(=S)OCCc1ccccc1)c1ccccc1 | 102 µM | 24 | – | – | –
20 | O=C1c2ccccc2C(=O)N1CCOC(=S)N(C(=O)c1cccs1)c1cccc(F)c1 | > 100 µM | >9 | – | – | –

Row | Structure (SMILES) | CC50 (MT-4 (Homo sapiens)) | SI (MT4) | EC50 [1] | IC50 [2] | EC90 [3]
21 | O=C1c2ccccc2C(=O)N1CCOC(=S)N(C(=O)c1cccs1)c1ccc(F)cc1 | > 100 µM | >1000 | – | – | –
22 | O=C(c1ccc(Cl)cc1Cl)N(C(=S)OCCOc1ccccc1)c1ccccc1 | 43 µM | 3.7 | – | – | –
23 | CC(COc1ccccc1)OC(=S)N(C(=O)Oc1ccccc1)c1ccccc1 (stereo unspecified) | > 200 µM | – | – | – | –
24 | O=C(c1ccc(Cl)c([N+](=O)[O-])c1)N(C(=S)OCCOc1ccccc1)c1ccccc1 | 80 µM | 10.5 | – | – | –
25 | CCc1ccc(N(C(=O)c2ccco2)C(=S)OCCN2C(=O)c3ccccc3C2=O)cc1 | > 100 µM | >3333 | – | – | –
26 | O=C(c1ccco1)N(C(=S)OCCOc1ccccc1)c1ccccc1 | 82 µM | 9.7 | – | – | –
27 | CCOc1ccc(N(C(=O)c2ccc(Cl)nc2)C(=S)OCCN2C(=O)c3ccccc3C2=O)cc1 | – | >200 | – | – | –
28 | COc1ccccc1N(C(=O)c1cccs1)C(=S)OCCN1C(=O)c2ccccc2C1=O | > 100 µM | >9 | – | – | –
29 | CCc1ccccc1N(C(=O)c1cccs1)C(=S)OCCN1C(=O)c2ccccc2C1=O | > 100 µM | >9 | – | – | –
30 | Cc1ccc(N(C(=O)c2cccs2)C(=S)OCCN2C(=O)c3ccccc3C2=O)cc1 | > 100 µM | >250 | – | – | –
31 | O=C(c1ccccc1)N(C(=S)OCCOc1ccccc1)C1CCCCC1 | > 200 µM | – | – | – | –
32 | CC(COc1ccccc1)OC(=S)N(C(=O)c1cccs1)c1ccccc1 (stereo unspecified) | > 200 µM | >100 | – | – | –
33 | O=C(c1cc(Cl)cc(Cl)c1)N(C(=S)OCCOc1ccccc1)c1ccccc1 | 43 µM | 4.8 | – | – | –
34 | CC(COc1ccccc1)OC(=S)N(C(=O)c1ccco1)c1ccccc1 (stereo unspecified) | 51.5 µM | 39.6 | – | – | –
35 | O=C1c2ccccc2C(=O)N1CCOC(=S)N(C(=O)c1cccs1)c1ccc([N+](=O)[O-])cc1 | 168 µM | 16800 | 58 µM | – | –
36 | O=C1c2ccccc2C(=O)N1CCOC(=S)N(C(=O)c1ccco1)c1ccc(Cl)cc1 | 41 µM | 5857 | 1.7 µM | 2300 nM | 5 nM
37 | O=C(c1ccco1)N(C(=S)OCc1ccccc1)c1ccccc1 | – | 1.9 | – | – | –
38 | CCCOC(=O)N(C(=S)OC(C)COc1ccccc1)c1ccccc1 (stereo unspecified) | > 200 µM | >1.5 | – | – | –
39 | O=C1c2ccccc2C(=O)N1CCOC(=S)N(C(=O)c1ccco1)c1ccc([N+](=O)[O-])cc1 | 18 µM | 2250 | 14 µM | – | 5 nM
40 | CC(COc1ccccc1)OC(=S)N(C(=O)COc1ccccc1)c1ccccc1 (stereo unspecified) | 122 µM | 87.4 | – | – | –

Row | Structure (SMILES) | CC50 (MT-4 (Homo sapiens)) | SI (MT4) | EC50 [1] | IC50 [2] | EC90 [3]
41 | O=C1c2ccccc2C(=O)N1CCOC(=S)N(C(=O)c1cccs1)c1cccc(Cl)c1 | > 100 µM | >17 | – | – | –
42 | O=C1c2ccccc2C(=O)N1CCOC(=S)N(C(=O)c1ccc(Cl)cc1)c1ccc(Cl)cc1 | > 100 µM | >4000 | 11.6 µM | – | 20 nM
43 | CCCCOC(=O)N(C(=S)OC(C)COc1ccccc1)c1ccccc1 (stereo unspecified) | > 200 µM | >4 | – | – | –
44 | O=C1c2ccccc2C(=O)N1CCOC(=S)N(C(=O)c1ccccc1)c1ccccc1 | > 200 µM | >500 | > 100 µM | – | 800 nM
45 | CCN(CC)c1ccc(N(C(=O)c2cccs2)C(=S)OCCN2C(=O)c3ccccc3C2=O)cc1 | > 100 µM | 9 | – | – | –
46 | O=C(c1ccccc1)N(C(=S)OCCSc1ccccc1)c1ccccc1 | 44 µM | – | – | – | –
47 | O=C1c2ccccc2C(=O)N1CCOC(=S)N(C(=O)c1cccs1)c1ccc(I)cc1 | 18 µM | 1800 | – | – | –
48 | COc1cc(C(=O)N(C(=S)OCCOc2ccccc2)c2ccccc2)cc(OC)c1OC | > 200 µM | >20.8 | – | – | –
49 | O=C1c2ccccc2C(=O)N1CCOC(=S)N(C(=O)c1ccccc1)c1ccc(Cl)cc1 | > 200 µM | >2000 | > 100 µM | – | 130 nM
50 | O=C(c1ccccc1)N(C(=S)OCCOc1ccccc1)c1ccc(F)cc1 | 70.7 µM | 17.6 | – | – | –
51 | O=C(c1ccccc1)N(C(=S)OCCOc1ccccc1)c1ccccc1 | 122 µM | 15.2 | – | – | –
52 | CC(COc1ccccc1)OC(=S)N(C(=O)c1cccc2ccccc12)c1ccccc1 (stereo unspecified) | – | >33.3 | – | – | –
53 | O=C(c1cccs1)N(C(=S)OCCOc1ccccc1)c1ccccc1 | 125 µM | 14.5 | – | – | –
54 | Cc1ccc(C(=O)N(C(=S)OCCOc2ccccc2)c2ccccc2)cc1 | > 200 µM | >20.2 | – | – | –
55 | O=C1c2ccccc2C(=O)N1CCOC(=S)N(C(=O)c1ccccc1)c1ccc(Br)cc1 | > 200 µM | >5714 | – | – | –
56 | CC(COc1ccccc1)OC(=S)N(C(=O)c1cccs1)c1ccc(Cl)cc1 (stereo unspecified) | > 100 µM | >9 | – | – | –
57 | S=C(NCCc1ccccn1)Nc1ccc(Br)cn1 [TROVIRDINE] | 60 µM | 3000 | 1.2 µM | 4200 nM | 15 nM
58 | CC(COc1ccccc1)OC(=S)N(C(=O)c1ccccc1)c1ccccc1 (stereo unspecified) | > 200 µM | >153.8 | – | – | –
59 | O=C1c2ccccc2C(=O)N1CCOC(=S)N(C(=O)c1cccs1)c1cccc(C(F)(F)F)c1 | > 100 µM | >9 | – | – | –
60 | Cc1ccccc1N(C(=O)c1cccs1)C(=S)OCCN1C(=O)c2ccccc2C1=O | > 100 µM | >9 | – | – | –
